Source: ChEMBL document CHEMBL1128698, “5-Arylthio-substituted 2-amino-4-oxo-6-methylpyrrolo[2,3-d]pyrimidine antifolates as thymidylate synthase inhibitors and antitumor agents” (J Med Chem, 1995)

What was measured:
[1] = tested on: CCRF-CEM; experiment: Growth inhibition against Human leukemic cell line(CCRF-CEM) during continuous exposure
[2] = tested on: FaDu; experiment: Protection by 50 uM against the Growth inhibition against Human squamous cell line(Fadu); assay type: functional; design: scale not given: the % may be the effect or the level left
[3] = tested on: FaDu; experiment: Protection by 50 uM+40 uM against Growth inhibition against Human squamous cell line(Fadu), in the presence of 50 uM hypoxanthine +40 uM thymidine; assay type: functional; design: scale not given: the % may be the effect or the level left
[4] = tested on: FaDu; experiment: Protection by 10 uM LV against the growth inhibition against Human squamous cell line(Fadu); assay type: functional; design: scale not given: the % may be the effect or the level left
[5] = tested on: FaDu; experiment: Protection by 40 uM against the Growth inhibition against Human squamous cell line(Fadu), in the presence of 40 uM thymidine; assay type: functional; design: scale not given: the % may be the effect or the level left
[6] = tested on: A253 cell line; experiment: Growth inhibition against Human squamous cell line(A 253); assay type: functional, cell-based
Method in brief: (§1)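 Continuous drug exposure growth assay. CCRF-CEM and its MTX-resistant subline R30dm (1% of parental FPGS activity) cultured as previously reported; A253 and FaDu squamous carcinoma monolayers subcultured in RPMI 1640/10% fetal calf serum. EC50 read visually from plots of percent control growth against log drug concentration. Averages ± range for n = 2, ± SD for n ≥ 3.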

[7] = tested on: FaDu; experiment: Protection against the growth inhibition against Human squamous cell line(Fadu); assay type: functional; design: scale not given: the % may be the effect or the level left
[8] = target: Dihydrofolate reductase (Lactobacillus casei, UniProt P00381); experiment: Inhibitory activity against dihydro folate reductase from Lactobacillus casei; design: species or system Lacticaseibacillus casei
Sequence of Dihydrofolate reductase (Lactobacillus casei, UniProt P00381) (P00381 whole entry): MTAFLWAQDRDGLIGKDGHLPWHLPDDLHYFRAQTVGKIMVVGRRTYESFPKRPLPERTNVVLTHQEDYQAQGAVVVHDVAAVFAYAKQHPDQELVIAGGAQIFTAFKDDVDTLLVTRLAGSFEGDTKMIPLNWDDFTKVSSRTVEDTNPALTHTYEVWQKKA

[9] = target: T1, Dihydrofolate reductase (Homo sapiens, UniProt P00374); experiment: Inhibitory activity against dihydro folate reductase from human recombinant sources
T1 sequence (P00374 whole entry): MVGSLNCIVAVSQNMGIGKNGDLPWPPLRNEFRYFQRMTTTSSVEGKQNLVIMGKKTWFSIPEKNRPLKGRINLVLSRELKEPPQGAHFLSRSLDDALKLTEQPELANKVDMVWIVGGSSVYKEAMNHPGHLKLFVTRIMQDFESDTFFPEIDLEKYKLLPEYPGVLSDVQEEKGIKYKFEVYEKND

[10] = tested on: FaDu; experiment: Growth inhibition against Human squamous cell line(Fadu); assay type: functional, cell-based
Method in brief: as §1

[11] = tested on: CCRF-CEM; experiment: Growth inhibition against Human leukemic cell line(CCRF-CEM); assay type: functional, cell-based
Method in brief: as §1

[12] = tested on: CCRF-CEM; experiment: Growth inhibition against Human leukemic cell line (Methotrexate resistant CCRF-CEM); assay type: functional, cell-based
Method in brief: as §1

[13] = target: T1, Dihydrofolate reductase; experiment: Inhibitory activity against dihydro folate reductase from human CCRF-CEM leukemic cell line
[14] = target: T2, Thymidylate synthase (Lactobacillus casei, UniProt P00469); experiment: Inhibitory activity against thymidylate Synthase from Lactobacillus casei; design: species or system Lacticaseibacillus casei
T2 sequence (P00469 whole entry): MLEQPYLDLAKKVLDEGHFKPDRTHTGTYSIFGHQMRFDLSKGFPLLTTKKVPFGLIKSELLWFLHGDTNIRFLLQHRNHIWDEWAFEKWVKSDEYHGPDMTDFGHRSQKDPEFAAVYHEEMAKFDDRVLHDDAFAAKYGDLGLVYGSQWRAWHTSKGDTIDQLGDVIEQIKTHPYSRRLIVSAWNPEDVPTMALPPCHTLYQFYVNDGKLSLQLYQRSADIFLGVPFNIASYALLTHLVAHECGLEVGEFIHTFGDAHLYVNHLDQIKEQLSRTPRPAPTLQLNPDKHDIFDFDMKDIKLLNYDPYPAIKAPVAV

[15] = target: Thymidylate synthase (Homo sapiens, UniProt P04818); experiment: Inhibitory activity against thymidylate Synthase from human recombinant sources
Sequence of Thymidylate synthase (Homo sapiens, UniProt P04818) (P04818 whole entry): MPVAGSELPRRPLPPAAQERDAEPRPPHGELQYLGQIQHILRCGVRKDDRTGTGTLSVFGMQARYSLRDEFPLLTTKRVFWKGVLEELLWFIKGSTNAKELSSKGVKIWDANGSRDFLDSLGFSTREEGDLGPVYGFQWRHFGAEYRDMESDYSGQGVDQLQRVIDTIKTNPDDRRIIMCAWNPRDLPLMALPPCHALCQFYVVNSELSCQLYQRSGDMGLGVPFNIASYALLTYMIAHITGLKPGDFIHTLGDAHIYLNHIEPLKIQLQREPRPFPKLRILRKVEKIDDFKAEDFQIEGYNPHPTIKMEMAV

Compound | EC50 [1] [nM] | Control [2] [%] | Control [3] [%] | Control [4] [%] | Control [5] [%] | EC50 [6] [nM] | Control [7] [%] | IC50 [8] [nM] | IC50 [9] [nM] | EC50 [10] [nM] | EC50 [11] [nM] | EC50 [12] [nM] | IC50 [13] [nM] | IC50 [14] [nM] | IC50 [15] [nM]
C#CCN(Cc1ccc2[nH]c(N)nc(=O)c2c1)c1ccc(C(=O)NC(CCC(=O)O)C(=O)O)cc1 (centres undefined) | 720 | – | – | – | – | – | – | – | – | – | – | – | – | – | –
CN(Cc1cnc2nc(N)nc(N)c2n1)c1ccc(C(=O)N[C@@H](CCC(=O)O)C(=O)O)cc1 [METHOTREXATE] | – | 18 | 95 | 114 | 11 | 13 | 2 | – | – | – | – | – | – | – | –
CC1=C(Sc2ccc(C(=O)NC(CCC(=O)O)C(=O)O)cc2)C2C(=O)NC(N)=NC2N1 (centres undefined) | – | 4 | 78 | 7 | 83 | 3000 | 5 | 2200 | 2200 | 530 | 450 | 810 | 124 | 21 | –
CC1=C(Sc2ccncc2)C2C(=O)NC(N)=NC2N1 (centres undefined) | – | – | – | – | – | – | – | > 69000 | > 69000 | – | – | – | – | 100000 | 340
